Reference: ChEMBL document CHEMBL4196081, “Synthesis and antimycobacterial activity of 1-(β-d-Ribofuranosyl)-4-coumarinyloxymethyl- / -coumarinyl-1,2,3-triazole” (Eur J Med Chem, 2018)
Converted amounts (≈) assume the structure as drawn.

Legend:
[1] = system: Mycobacterium tuberculosis; assay: Antimycobacterial activity against Mycobacterium tuberculosis H37Rv after 10 days by MABA; type: functional; conditions: 240 h
How it was run: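 MABA in 7H9 medium: log-phase culture passed through 8 µm filter, density set by OD600 and McFarland standards, 1 × 10^6 cells per well with drug dilutions; aerobic incubation 37 °C 10 days, then 0.02 % resazurin, overnight 37 °C. MIC = lowest concentration preventing blue-to-pink change. Triplicate; medium+inoculum and medium-only controls.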

[2] = system: Mycobacterium tuberculosis; assay: Antimycobacterial activity against MDR Mycobacterium tuberculosis isolate 591 after 15 days by MABA; type: functional; conditions: isolate 591, 360 h
How it was run: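 MABA in 7H9 medium on MDR clinical isolate 591: filtered single-cell suspension, 1 × 10^6 cells per well with drug dilutions, aerobic 37 °C; 0.02 % resazurin added on day 15, overnight 37 °C. MIC = lowest concentration preventing blue-to-pink change. Triplicate; medium+inoculum and medium-only controls.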

[3] = Cytotoxicity against human THP1 cells assessed as cell viability at 18.72 ug/ml after 24 hrs by MTT assay relative to control; type: cell-based; conditions: THP-1 cells, read-out: Activity
How it was run: (§1)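 THP-1 cells (human monocytic line) seeded at 10^4 per well and adhered with phorbol myristate acetate (20 ng/mL). Then given fresh RPMI with 10% foetal calf serum and 2 mM L-glutamine, plus compound by serial double dilution (4.68–150 µg/mL), with DMSO and no-DMSO controls. Incubated 24 or 48 h at 37 °C, 5% CO2. MTT added for 4 h, formazan dissolved in DMSO, A540 read, percentage survival calculated.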

[4] = Cytotoxicity against human THP1 cells assessed as cell viability at 4.68 ug/ml after 48 hrs by MTT assay relative to control; type: cell-based; conditions: THP-1 cells, read-out: Activity; how it was run: as §1
[5] = Cytotoxicity against human THP1 cells assessed as cell viability at 150 ug/ml after 48 hrs by MTT assay relative to control; type: cell-based; conditions: THP-1 cells, read-out: Activity; how it was run: as §1
[6] = Selectivity index, ratio of IC50 for cytotoxicity against human THP1 cells to MIC for Mycobacterium tuberculosis H37Rv; type: toxicity, cell-based; conditions: THP-1 cells, read-out: Selectivity Index
How it was run: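 THP-1 cells, 10^4/well, adhered with PMA 20 ng/mL, in RPMI with 10 % FCS and 2 mM L-glutamine; exposed to 4.68–150 µg/mL for 24 and 48 h at 37 °C, 5 % CO2; MTT 4 h, formazan in DMSO, A540. Index = THP-1 IC50 divided by H37Rv MABA MIC.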

[7] = Cytotoxicity against human THP1 cells assessed as cell viability at 9.36 ug/ml after 24 hrs by MTT assay relative to control; type: cell-based; conditions: THP-1 cells, read-out: Activity; how it was run: as §1
[8] = Cytotoxicity against human THP1 cells assessed as cell viability at 37.48 ug/ml after 48 hrs by MTT assay relative to control; type: cell-based; conditions: THP-1 cells, read-out: Activity; how it was run: as §1
[9] = Cytotoxicity against human THP1 cells assessed as cell viability at 75 ug/ml after 48 hrs by MTT assay relative to control; type: cell-based; conditions: THP-1 cells, read-out: Activity; how it was run: as §1
[10] = Cytotoxicity against human THP1 cells assessed as cell viability at 4.68 ug/ml after 24 hrs by MTT assay relative to control; type: cell-based; conditions: THP-1 cells, read-out: Activity; how it was run: as §1
[11] = Cytotoxicity against human THP1 cells assessed as cell viability at 75 ug/ml after 24 hrs by MTT assay relative to control; type: cell-based; conditions: THP-1 cells, read-out: Activity; how it was run: as §1
[12] = Cytotoxicity against human THP1 cells assessed as cell viability at 37.48 ug/ml after 24 hrs by MTT assay relative to control; type: cell-based; conditions: THP-1 cells, read-out: Activity; how it was run: as §1
THP-1 = assay: Cytotoxicity against human THP1 cells assessed as growth inhibition after 24 to 48 hrs by MTT assay; type: cell-based; how it was run: as §1
[13] = Cytotoxicity against human THP1 cells assessed as cell viability at 150 ug/ml after 24 hrs by MTT assay relative to control; type: cell-based; conditions: THP-1 cells, read-out: Activity; how it was run: as §1
[14] = Cytotoxicity against human THP1 cells assessed as cell viability at 9.36 ug/ml after 48 hrs by MTT assay relative to control; type: cell-based; conditions: THP-1 cells, read-out: Activity; how it was run: as §1
[15] = Cytotoxicity against human THP1 cells assessed as cell viability at 18.72 ug/ml after 48 hrs by MTT assay relative to control; type: cell-based; conditions: THP-1 cells, read-out: Activity; how it was run: as §1
[16] = system: Mycobacterium tuberculosis; assay: Ratio of MBC to MIC for Mycobacterium tuberculosis H37Rv; type: functional
[17] = system: Mycobacterium tuberculosis; assay: Bactericidal activity against Mycobacterium tuberculosis H37Rv after 4 weeks by MABA; type: functional; conditions: 672 h

Compound | MIC [1] [µM] | MIC [2] [µM] | Ratio [16] | MBC [17] [µM] | further results
Cc1cc(=O)oc2cc(-c3cn([C@@H]4O[C@H](CO)[C@@H](O)[C@H]4O)nn3)c(Cl)cc12 | 30.5 (≈ 12 µg/mL) | 25.4 (≈ 10 µg/mL) |  |  | 
[H]/N=C(/N)N[C@H]1[C@H](O)[C@@H](O)[C@H](O[C@@H]2O[C@@H](C)[C@](O)(C=O)[C@H]2O[C@@H]2O[C@@H](CO)[C@H](O)[C@@H](O)[C@@H]2NC)[C@@H](N/C(N)=N\[H])[C@@H]1O [STREPTOMYCIN] | 0.43 (≈ 0.25 µg/mL) | 69 (≈ 40.1 µg/mL) |  |  | viability at 24 h, 18.72 ug/ml [3]: 98%; viability at 48 h, 4.68 ug/ml [4]: 90%; viability at 48 h, 150 ug/ml [5]: 55%; selectivity ratio [6]: 600; viability at 24 h, 9.36 ug/ml [7]: 99%; viability at 48 h, 37.48 ug/ml [8]: 77%; viability at 48 h, 75 ug/ml [9]: 69%; viability at 24 h, 4.68 ug/ml [10]: 100%; viability at 24 h, 75 ug/ml [11]: 80%; viability at 24 h, 37.48 ug/ml [12]: 89%; IC50 (THP-1): > 258 µM; viability at 24 h, 150 ug/ml [13]: 75%; viability at 48 h, 9.36 ug/ml [14]: 86%; viability at 48 h, 18.72 ug/ml [15]: 84%
CO[C@H]1/C=C/O[C@@]2(C)Oc3c(C)c(O)c4c(O)c(c(/C=N/N5CCN(C)CC5)c(O)c4c3C2=O)NC(=O)/C(C)=C\C=C\[C@H](C)[C@H](O)[C@@H](C)[C@@H](O)[C@@H](C)[C@H](OC(C)=O)[C@@H]1C [RIFAMPIN] | 0.02 (≈ 0.0165 µg/mL) | 152 (≈ 125 µg/mL) |  |  | 
Cc1cc(=O)oc2cc(OCc3cn([C@@H]4O[C@H](COC(=O)c5ccccc5)[C@@H](OC(=O)c5ccccc5)[C@H]4OC(=O)c4ccccc4)nn3)c(Cl)cc12 | 13.5 (≈ 9.94 µg/mL) | 20.4 (≈ 15 µg/mL) | 2 | 27.2 (≈ 20 µg/mL) | 
Cc1cc(=O)oc2cc(-c3cn([C@@H]4O[C@H](COC(=O)c5ccccc5)[C@@H](OC(=O)c5ccccc5)[C@H]4OC(=O)c4ccccc4)nn3)ccc12 | 11.9 (≈ 7.99 µg/mL) | 29.8 (≈ 20 µg/mL) | 2.25 | 26.8 (≈ 18 µg/mL) | 
CC[C@@H](CO)NCCN[C@@H](CC)CO [ETHAMBUTOL] | 9.7 (≈ 1.98 µg/mL) | 73.4 (≈ 15 µg/mL) |  |  | 
Cc1cc(=O)oc2cc(OCc3cn([C@@H]4O[C@H](COC(=O)c5ccccc5)[C@@H](OC(=O)c5ccccc5)[C@H]4OC(=O)c4ccccc4)nn3)ccc12 | 8.5 (≈ 5.96 µg/mL) | 11.4 (≈ 8 µg/mL) | 2 | 17.1 (≈ 12 µg/mL) | 
O=c1cc(-c2ccccc2)c2ccc(-c3cn([C@@H]4O[C@H](CO)[C@@H](O)[C@H]4O)nn3)cc2o1 | 14.2 (≈ 5.98 µg/mL) | 18.9 (≈ 7.96 µg/mL) | 2 | 28.5 (≈ 12 µg/mL) | viability at 24 h, 18.72 ug/ml [3]: 84%; viability at 48 h, 4.68 ug/ml [4]: 96%; viability at 48 h, 150 ug/ml [5]: 62%; selectivity ratio [6]: 25; viability at 24 h, 9.36 ug/ml [7]: 94%; viability at 48 h, 37.48 ug/ml [8]: 70%; viability at 48 h, 75 ug/ml [9]: 63%; viability at 24 h, 4.68 ug/ml [10]: 100%; viability at 24 h, 75 ug/ml [11]: 68%; viability at 24 h, 37.48 ug/ml [12]: 70%; IC50 (THP-1): > 355 µM; viability at 24 h, 150 ug/ml [13]: 65%; viability at 48 h, 9.36 ug/ml [14]: 94%; viability at 48 h, 18.72 ug/ml [15]: 83%
O=c1ccc2ccc(-c3cn([C@@H]4O[C@H](CO)[C@@H](O)[C@H]4O)nn3)cc2o1 | 28.9 (≈ 9.98 µg/mL) | 28.9 (≈ 9.98 µg/mL) | 1.6 | 46.3 (≈ 16 µg/mL) | 
